N-glyco inh: N-linked glycosylation inhibition. D54 ERlucT glycosylation luciferase reporter, 24 h; percent of 100 nM tunicamycin response. reporter increase, % at 12.5 µM. hit rate 0.23% among 360,000;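 active means mean luciferase reporter signal, scaled so untreated is 0 and the glycosylation-blocking control 100, at or above a set limit in every replicate; inconclusive means mean reaches the limit but not every replicate does; inactive means mean below the limit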;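 further: luciferase carries N-glycosylation sites so blocking glycosylation raises the light; 0% = median of neutral control wells and 100% = median of 100 nM tunicamycin wells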
PAX8 reporter: inhibitors of PAX8 transcriptional activity in RMG-I cells. RMG-I TPO-luciferase reporter, SteadyGlo, 24 h. inhibition, % at 12.6 µM. hit rate 1.2% among 360,000. AID 652154;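 active means mean replicate inhibition at least 60% with every replicate also reaching 60%; inconclusive means only one of the two criteria is met; inactive means mean below 60% and not all replicates reaching 60%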;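 further: luciferase light reporting Pax8 driven TPO promoter activity; plate controls were median of neutral control wells for no effect and mitoxantrone controls for full effect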
FN deposition inh: fibronectin deposition inhibition. AH1F fibroblasts, Alexa488-fibronectin deposition fluorescence, overnight. inhibition, % at 12.6 µM. hit rate 0.086% among 350,000. AID 743247;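 active means mean inhibition across replicates of 30% or more, regardless of how many single replicates reach that level; inconclusive means mean under 30% yet at least half of replicates reach 30%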;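 further: positive control wells lacked labelled fibronectin entirely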
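Material: AH1F fibroblast monolayer depositing Alexa488-labelled fibronectin into matrix / Amount: 10000 AH1F cells per well / Signal: fluorescence 485/525 nm / Medium: DMEM, 2% serum / Compound: single dose, pinned / Incubation: 1 h cell adhesion before compound, then overnight fibronectin incubation / Reagent: Alexa488-FN, 24 nM final / Read-out: inhibition of fibronectin deposition signal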
EWS-Fli block: EWS/Fli transcriptional activity inhibition. A673 NR0B1-luciferase reporter, viability-normalised. inhibition, % at 12.6 µM. hit rate 0.67% among 350,000;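 active means mean inhibition of at least 50% after viability correction, with every replicate also passing that limit; inconclusive means mean reaches 50% but only one of two replicates passes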;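 further: firefly luciferase signal divided by Alamar Blue viability fluorescence both relative to DMSO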
Env fusion inh: HIV envelope-mediated fusion inhibition | AID 651610 | inhibition, % at 12.3 µM | hit rate 1.1% among 360,000 | HeLa-JRFL Env/CEM21 cell fusion, luciferase;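 active means mean replicate inhibition score of at least 50 and every replicate individually at or above 50; inconclusive means only one of the two criteria met; inactive means mean below 50 and not all replicates reaching 50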;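 further: 0% = plate neutral controls and 100% = maraviroc near 300 nM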
AF4-AF9 inh: MLL-AF4/AF9 protein interaction inhibition. AlphaScreen, biotin-AF4 peptide binding to FLAG-AF9. inhibition, % at 10 µM. hit rate 0.47% among 350,000;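 active means every replicate reaching a set inhibition limit, whatever the replicate mean, cut at about 25% in these data; inconclusive means mean inhibition reaches that limit but some replicates miss it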;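 further: 0% = plate neutral control median and 100% = total signal loss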
Target sequence (P42568 whole entry, looked up): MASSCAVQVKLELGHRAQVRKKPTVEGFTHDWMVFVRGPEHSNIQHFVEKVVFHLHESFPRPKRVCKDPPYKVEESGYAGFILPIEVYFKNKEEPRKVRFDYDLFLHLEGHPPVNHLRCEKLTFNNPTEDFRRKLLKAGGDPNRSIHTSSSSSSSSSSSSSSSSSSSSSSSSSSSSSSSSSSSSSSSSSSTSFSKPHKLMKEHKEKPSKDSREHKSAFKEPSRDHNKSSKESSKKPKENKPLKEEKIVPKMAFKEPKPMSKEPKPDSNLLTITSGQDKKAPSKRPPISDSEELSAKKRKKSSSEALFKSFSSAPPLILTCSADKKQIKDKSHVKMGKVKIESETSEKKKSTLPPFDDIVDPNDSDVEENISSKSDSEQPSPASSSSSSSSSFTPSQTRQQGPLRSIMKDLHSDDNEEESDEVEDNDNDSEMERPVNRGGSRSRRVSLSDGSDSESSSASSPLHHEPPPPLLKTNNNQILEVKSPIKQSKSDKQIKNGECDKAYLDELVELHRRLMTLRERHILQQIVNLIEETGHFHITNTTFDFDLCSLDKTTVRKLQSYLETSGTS
* = called active by the depositor; u = inconclusive; x = no result shown; ! = a repeat was not active; [ ] = another dose, or the depositor's remark. The list is not random: actives were taken first. Their share in the collection is about 2.5%.

SMILES	N-glyco inh	PAX8 reporter	FN deposition inh	EWS-Fli block	Env fusion inh	AF4-AF9 inh
COc1ccc(CSc2nc(C)cc(C)c2C#N)cc1	-0.6	16.6	-4.5	-2.7	10.2	25.2*
COC(=O)c1ccc(C)c(NS(=O)(=O)c2ccc3c(c2)OCCO3)c1	30.8*	x	x	x	x	x
C[C@H]1CN([C@@H](C)CO)C(=O)Cc2cc(NS(=O)(=O)c3ccc(Cl)cc3)ccc2O[C@@H]1CN(C)Cc1ccc(C(=O)O)cc1	x	x	x	-8.9	-38.5[16.7 µM]	-1.2
C[C@H]1CN([C@@H](C)CO)S(=O)(=O)c2ccc(-c3ccccc3)cc2O[C@H]1CN(C)Cc1ccccc1	x	x	1.0	16.2	55.2*[16.7 µM]	x
C[C@@H]1CCCCO[C@@H](CN(C)S(=O)(=O)c2ccc(F)cc2)[C@@H](C)CN([C@H](C)CO)C(=O)c2cc(NS(=O)(=O)c3ccc(Cl)cc3)ccc2O1	x	33.2	-3.7	-0.2	-25.6[16.7 µM]	0.5
CC1=CC(=O)C=C(C)C1=NOS(=O)(=O)c1ccccc1	16.6	x	x	x	x	x
C[C@H](CO)N1C[C@H](C)[C@@H](CN(C)Cc2ccc(C(F)(F)F)cc2)OCCCC[C@H](C)Oc2ccc(NC(=O)Nc3ccc(C(F)(F)F)cc3)cc2C1=O	x	-8.9	-2.5	-18.3	29.4[16.7 µM]	x
O=C(C[C@@H]1C[C@@H]2c3cc(NC(=O)NC4CCCCC4)ccc3O[C@@H]2[C@H](CO)O1)NCC(F)(F)F	x	-12.0	x	2.0	20.5[16.7 µM]	-2.0
NC(Cc1ccc(C(F)(F)F)cc1)c1csc(NC(=O)Nc2ccccc2Cl)n1 (stereo not given)	-1.2	-5.9	1.8	2.7	58.2*	0.2
CNC[C@H]1Oc2cc(C#Cc3ccc(OC)cc3)ccc2S(=O)(=O)N([C@H](C)CO)C[C@@H]1C	x	x	4.9	1.0	-5.3[16.7 µM]	9.4
CC(C)C[C@@H](CN(C)N=O)N(C[C@H](Cc1ccccc1)N(CCc1ccccc1)N=O)N=O	-8.7	24.6	8.4	12.1	93.7*	-7.7
C[C@H]1CN([C@@H](C)CO)C(=O)c2c(c3ccccc3n2C)-c2ccccc2CO[C@@H]1CN(C)S(=O)(=O)c1ccsc1	x	92.3*	4.4	13.2	39.4[16.7 µM]	-24.1
CCN(C[C@H]1N[C@@](CC)(C(=O)OC)[C@H]2C(=O)N(Cc3ccccc3)C(=O)[C@@H]12)C(=O)Nc1ccc(C)cc1	2.2	-104.2	-4.2	1.1	55.9*	-6.7
COc1cccc(C#Cc2ccc([C@H]3[C@@H](CO)N(C(=O)C4CCCCC4)[C@H]3C#N)cc2)c1	x	78.3*	-1.4	15.6	6.0[16.7 µM]	6.3
COc1ccc(N2CCN(c3nc4c(c(=O)n(C)c(=O)n4C)n3Cc3ccccc3)CC2)cc1	0.4	x	x	x	x	x
Fc1ccc(NC(=S)N2CCCN(c3ccc(C(F)(F)F)cn3)CC2)c(F)c1	-4.7	24.2	-9.5	1.6	61.1*	-1.7
CO[C@@H]1CN(C)C(=O)c2ccc(NS(=O)(=O)CC(F)(F)F)cc2OC[C@H](C)N(C)C[C@@H]1C	x	-3.0	23.7	-3.8	9.2[16.7 µM]	-0.8
CCN(CC)Cc1cc(Nc2c3ccccc3nc3c4ccccc4n(C)c23)cc(CN(CC)CC)c1O	u	15.9	4.6	-2.9	47.7	55.5*
Cc1ccc(S(=O)(=O)Nc2ccc3c(c2)CC(=O)N([C@H](C)CO)C[C@H](C)[C@@H](CN(C)Cc2ccc(C(F)(F)F)cc2)O3)cc1	x	42.5	x	13.7	17.7[16.7 µM]	x
Cc1nc(-c2ccc(C(=O)Nc3ccccc3F)cc2)cs1	-17.4	-3.6	-7.3	61.1*	-30.8	-0.5
CO[C@H]1CN(C)C(=O)c2ccc(NS(=O)(=O)c3cccc(F)c3)cc2OC[C@H](C)N(C(=O)Cc2cccnc2)C[C@@H]1C	x	x	10.3	-0.7	20.0[16.7 µM]	-0.8
O=C(C[C@H]1CC[C@@H]2[C@H](COC[C@@H](O)CN2C(=O)Nc2ccc(Cl)c(Cl)c2)O1)NCc1ccc(Cl)cc1	x	5.0	-4.1	-3.0	x	-0.8
C=C(CCC(=O)c1ccccc1)C(=O)c1ccccc1	-8.9	15.6	-1.4	13.0	-2.7	1.7
Cc1ccc(-n2nc(C)c(NC(=O)CCl)c2C)cc1C	47.5*	111.8*	-6.7	x	-117.3	x
COc1ccc(S(=O)(=O)N(C)C[C@@H]2Oc3ccc(NC(=O)Nc4ccc(C(F)(F)F)cc4)cc3CC(=O)N([C@H](C)CO)C[C@H]2C)cc1	x	0.3	x	-16.9	5.1[16.7 µM]	-1.4
SMILES	N-glyco inh	PAX8 reporter	FN deposition inh	EWS-Fli block	Env fusion inh	AF4-AF9 inh
COc1cccc(CN(C)C(=O)C(CCSC)NS(=O)(=O)c2ccc3c(c2)OCCO3)c1OC (stereo not given)	-5.9	70.1*	13.6	0.5	8.9	5.0
C[C@H]1CN([C@@H](C)CO)C(=O)Cc2cc(NS(=O)(=O)c3ccc(Cl)cc3)ccc2O[C@H]1CN(C)C	x	-1.4	x	6.9	x	-2.1
COc1ccc([N+](=O)[O-])cc1NC(=O)C(C)OC(=O)c1ccccc1C(=O)c1ccc(Cl)cc1 (stereo not given)	0.4	24.1	6.2	-1.7	84.8*	0.5
COc1ccc(NS(=O)(=O)c2cc(NC(=O)CCNC(=O)c3ccco3)ccc2OC)cc1	1.8	3.4	5.6	-0.3	-3.1	25.5*
Cc1ccc(-n2c(-c3ccc(Cl)cc3)c[n+]3c2CCC3)cc1	1.9	43.7	-6.0	1.2	-13.2	0.1
COc1cccc(/C=C2\SC(=S)N(CCC(=O)N3CCCCC3)C2=O)c1	39.0*	5.7	0.6	x	10.9	-2.0
Brc1ccc(-n2cc(-c3ccccc3)c3c(NN4CCOCC4)ncnc32)cc1	-1.7	95.3*	4.0	9.2	x	10.4
Cc1ccccc1-c1cnc2c(c1)C(=O)N([C@H](C)CO)C[C@H](C)[C@@H](CN(C)CC1CCOCC1)O2	x	x	x	-10.8	1.6[16.7 µM]	0.4
COc1ccc2c3c([nH]c2c1)[C@H](CO)N(C(=O)C1CC1)CC31CN(C)C1	x	5.8	x	-1.3	x	1.3
C[C@@H]1CCCCO[C@H](CN(C)S(=O)(=O)c2ccc(Cl)cc2)[C@H](C)CN([C@@H](C)CO)C(=O)c2cc(N(C)C)ccc2O1	x	77.1*	x	-0.9	7.7[16.7 µM]	12.7
COc1ccc(S(=O)(=O)Nc2ccc3c(c2)C(=O)N([C@@H](C)CO)C[C@@H](C)[C@@H](CN(C)Cc2ccc(C(=O)O)cc2)OCCCC[C@H](C)O3)cc1	x	-17.3	x	-4.7	-0.3[16.7 µM]	-2.4
CN(C)CC/C=C1\c2ccccc2Sc2ccc(Cl)cc21	-2.0	-8.5	-2.7	4.2	4.2	24.0
C[C@H](CO)N1C[C@H](C)[C@H](CN(C)S(=O)(=O)c2ccc(Cl)cc2)OCc2ccccc2-c2c(n(C)c3ccccc23)C1=O	-4.0	87.8*!	-0.2	9.4	81.7*	2.9
CCCCC1Cc2[nH]c(=S)[nH]c(=O)c2C(c2ccc(F)cc2)O1 (stereo not given)	3.8	95.3*	x	7.3	-4.5	-4.1
COCC(=O)Nc1ccc2c(c1)[C@@H]1C[C@@H](CC(=O)N3CCc4ccccc4C3)O[C@@H](CO)[C@@H]1O2	x	x	x	3.8	x	-5.3
C[C@@H]1CN([C@H](C)CO)C(=O)c2cc(NC(=O)Nc3ccc(C(F)(F)F)cc3)ccc2O[C@@H]1CN(C)C(=O)Nc1ccc2c(c1)OCO2	x	x	x	-1.4	x	1.4
C[C@H](CO)N1C[C@H](C)[C@H](CN(C)C(=O)C2CCCCC2)Oc2ncc(-c3cccnc3)cc2C1=O	x	x	x	-7.6	-14.3[16.7 µM]	x
CCCN1[C@@H]2Cn3c(ccc(-c4ccncc4)c3=O)[C@H]1[C@@H](C(=O)N1CCCCC1)[C@@H]2CO	x	-5.7	x	1.6	x	-1.3
CC(C)(C)N(Cc1ccc2c(c1)OCO2)C(=O)/C=C\S(=O)c1ccccc1 (stereo not given)	-15.7	95.3*	21.5	46.5	40.7	3.1
C[C@@H]1CN([C@H](C)CO)C(=O)Cc2cc(NC(=O)Cc3ccccc3)ccc2O[C@@H]1CN(C)Cc1ccncc1	x	8.4	x	2.1	x	-1.7
Cc1ccc(C2CC(=O)c3cnc(N4CCc5ccccc5C4)nc3C2)cc1 (stereo not given)	-1.5	x	-7.4	x	67.5*	x

Screening data from PubChem.
